Data: article PMC2854813 (Advanced synthesis & catalysis, 2009)
Read-outs that look alike come from different tables or passages of the source.

Tests used:
[1] = target: T1, PETNR (Enterobacter cloacae, UniProt P71278); assay: Substrate screen of PETNR by spectrophotometric assays or GC analysis; assay type: biochemical, Enterobacter cloacae st. PB2
T1 sequence (P71278 1-365): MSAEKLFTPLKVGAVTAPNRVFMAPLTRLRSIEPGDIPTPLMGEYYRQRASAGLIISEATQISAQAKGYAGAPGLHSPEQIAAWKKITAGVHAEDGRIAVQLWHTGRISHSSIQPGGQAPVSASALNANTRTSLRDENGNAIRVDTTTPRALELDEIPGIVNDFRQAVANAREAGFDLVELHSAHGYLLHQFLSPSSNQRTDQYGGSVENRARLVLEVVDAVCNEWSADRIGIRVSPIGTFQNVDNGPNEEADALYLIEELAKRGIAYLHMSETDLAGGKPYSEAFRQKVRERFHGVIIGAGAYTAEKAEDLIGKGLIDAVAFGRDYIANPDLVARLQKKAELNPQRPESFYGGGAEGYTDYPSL

[2] = target: T1, PETNR; assay: Steady-state kinetics of PETNR with α,β-unsaturated activated alkenes; assay type: biochemical, Enterobacter cloacae st. PB2; conditions: for Km / kcat: apparent, 5% ethanol
[3] = target: T1, PETNR; assay: Time course of ketoisophorone reduction and product racemisation, PETNR 0.02 μM; assay type: biochemical, Enterobacter cloacae st. PB2
Summary of the method: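 Racemisation time course of ketoisophorone reduction at pH 7.0 over 24 h; substrate added in DMF (2% final). Controls at 8 h either removed enzyme by 10 kDa spin filtration (5000 rpm, 5 min) or added the PETNR inhibitor 1,4,5,6-tetrahydroNADPH (1.2 mg), then incubated to 24 h total. Conversion by GC (DB-Wax); ee by GC (Chirasil-DEX-CB).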

[4] = target: T1, PETNR; assay: Enzyme concentration dependence of the reduction of ketoisophorone by PETNR; assay type: biochemical, Enterobacter cloacae st. PB2; conditions: 2 h, pH 7.0, 3a 5 mM, NADPH 6 mM
Summary of the method: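 Ketoisophorone (5 mM) and NADPH (6 mM) with varied PETNR in 50 mM phosphate pH 7.0, shaken at 130 rpm at 30 °C for 2 h. Extraction was into ethyl acetate containing internal standard. Conversion was by GC (DB-Wax) and ee by GC on a Chirasil-DEX-CB column.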

[5] = target: T1, PETNR; assay: Aerobic versus anaerobic steady-state reaction rate of PETNR; assay type: biochemical, Enterobacter cloacae st. PB2; conditions: aerobic compared to anaerobic assays
Summary of the method: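 NADPH oxidation was followed at 340 nm (365 nm for substrates absorbing at 340 nm) for 2 min at 25 °C. Anaerobic runs used a glove box (<5 ppm O2) with deoxygenated enzyme; aerobic runs were done outside it.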

[6] = target: T1, PETNR; assay: Time effect on optical purity of levodione at PETNR 2 μM; assay type: biochemical, Enterobacter cloacae st. PB2; conditions: Supporting Information Table S1
[7] = target: T1, PETNR; conditions: cited from earlier work
[8] = anaerobic, pH 7.0, 25 °C, NADPH 100 μM

Compound: O=C(O)C1=CCCCC1 [1-cyclohexene-1-carboxylic acids, 1-cyclohexene-1-carboxylic acid]
- activity of PETNR towards the substrate (in words) [1]: did not reduce

Compound: CC1=CC(=O)NC1=O [2a, 2-Methylmaleimide]
- Ki [2]: 3.2 ± 0.7 mM

Compound: BrC1C=CCCC1 (stereo not drawn) [3-bromocyclohexene]
- activity of PETNR towards the substrate (in words) [1]: no activity

Compound: O=C1C=C(c2ccccc2)CCC1 [3-phenylcyclohexene-1-one]
- activity of PETNR towards the substrate (in words) [1]: inactive

Compound: O=C(O)/C=C(\C(=O)O)c1ccccc1 [3-phenylmaleic acid]
- activity of PETNR towards the substrate (in words) [1]: did not reduce

Compound: CC1=CC(=O)CC(C)(C)C1=O [3a, ketoisophorone]
- Km [2, 8]: 13.7 ± 0.5 µM
- kcat [2, 8]: 5.52 ± 0.10 s⁻¹
- Conv. [%] ([3]; 0.5 h, PETNR 0.02 μM, pH 7.0): 14%
- Conv. [%] ([3]; 1 h, PETNR 0.02 μM, pH 7.0): 27%
- Conv. [%] ([3]; 1.5 h, PETNR 0.02 μM, pH 7.0): 37%
- Conv. [%] ([3]; 3 h, PETNR 0.02 μM, pH 7.0): 53%
- Conv. [%] ([3]; 4 h, PETNR 0.02 μM, pH 7.0): 69%
- Conv. [%] ([3]; 6 h, PETNR 0.02 μM, pH 7.0): 85%
- Conv. [%] ([3]; 8 h, PETNR 0.02 μM, pH 7.0): 94%
- Conv. [%] ([3]; 12 h, PETNR 0.02 μM, pH 7.0): 98%
- Conv. [%] ([3]; 22 h, PETNR 0.02 μM, pH 7.0): >99%
- Conv. [%] ([3]; 24 h, PETNR 0.02 μM, pH 7.0): >99%
- Conv. [%] ([3]; 24 h, PETNR inhibitor NADPH4 (1.2 mg) added after 8 h): 99%
- Conv. [%] ([3]; 24 h, filtered (10 K filter) after 8 h to remove all enzyme content): 99%
- Conv. [%] ([4]; enzyme 0.002 μM): 2%
- Conv. [%] ([4]; enzyme 0.02 μM): 37%
- Conv. [%] ([4]; enzyme 0.2 μM): >99%
- Conv. [%] ([4]; enzyme 2 μM): >99%

Compound: O=C1C=CCCC1 [4a, 2-cyclohexenone]
- Ki [2]: 23.3 ± 1.7 mM
- reduction in the overall steady-state reaction rate [5]: 18%

Compound: CCC=C(C)C=O [10a, 2-methylpentenal]
- Km [2, 8]: 102 ± 10.5 µM
- kcat [2, 8]: 6.23 ± 0.33 s⁻¹
- Ki ([2]; substrate inhibition, anaerobic, pH 7.0, 25 °C, NADPH 100 μM): 1.93 ± 0.46 mM
- reduction in the overall steady-state reaction rate [5]: 48%

Compound: CC1=CC(=O)CCC1 [15a, 3-methylcyclohexenone]
- activity of PETNR towards the substrate (in words) [1]: significant reduction in enzyme activity

Compound: CC1=CC(=O)CC1 [16a, 3-methylcyclopentenone]
- activity of PETNR towards the substrate (in words) [1]: significant reduction in enzyme activity

Compound: C[C@@H]1CC(=O)CC(C)(C)C1=O [(R)-3b, (R)-Levodione]
- rate of racemisation [6]: 3 % ee/h
- decline in enantiopurity with time (rate of racemisation) ([3]; PETNR 0.02 μM, pH 7.0, 30 °C, aqueous, non-enzymatic): approximately 3 % ee/h

Compound: NC(=O)C1=CN([C@@H]2O[C@H](COP(=O)(O)OP(=O)(O)OC[C@H]3O[C@@H](n4cnc5c(N)ncnc54)[C@H](OP(=O)(O)O)[C@@H]3O)[C@@H](O)[C@H]2O)CCC1 [NADPH4, 1,4,5,6-tetrahydroNADPH]
- inhibition of PETNR activity (in words) [7]: excellent inhibitor

Compound: C/C=C/C#N [crotonitrile]
- activity of PETNR towards the substrate (in words) [1]: no activity

Compound: N#CC1=CCCCC1 [cyclohexene-1-carbonitrile]
- activity of PETNR towards the substrate (in words) [1]: no activity

Compound: COC(=O)C1=CCCCC1 [methyl cyclohexenecarboxylate, methyl 1-cyclohexene-1-carboxylate]
- activity of PETNR towards the substrate (in words) [1]: did not reduce

Compound: COC(=O)/C=C/c1ccccc1 [methyl trans-cinnamate]
- activity of PETNR towards the substrate (in words) [1]: did not reduce

Compound: O=C(O)/C=C/c1ccccc1 [trans-cinnamic acid]
- activity of PETNR towards the substrate (in words) [1]: did not reduce

Compound: NC(=O)/C=C/c1ccccc1 [trans-cinnamide]
- activity of PETNR towards the substrate (in words) [1]: did not reduce

Compound: N#C/C=C/c1ccccc1 [trans-cinnamonitrile]
- activity of PETNR towards the substrate (in words) [1]: no activity

Compound: BrC=Cc1ccccc1 [β-bromostyrene]
- activity of PETNR towards the substrate (in words) [1]: no activity
